Laboratory results published in ChEMBL document CHEMBL4513216, “Probing the Open Global Health Chemical Diversity Library for Multistage-Active Starting Points for Next-Generation Antimalarials” (ACS Infect Dis, 2020).

Experiment: Toxicity liver stage against HepG2, at 10uM
Format: cell-based
Set-up: test concentration 10 uM, cell line HepG2-A16-CD81EGFP
Details: human, HepG2-A16-CD81EGFP cells; read-out: INHIBITION
Summary of the method: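 Uninfected HepG2-A16-CD81EGFP cells, 3 × 10^3 per well, 1536-well, plated on prespotted compound at 10 μM final, parasite-free screening media added to match infected plates; puromycin 10 μM positive, DMSO 0.5% negative; run in parallel with 48 h PbLuc assay at 37 °C, 5% CO2; viability by CellTiter-Glo luminescence, normalized to controls.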

SMILES	cytotoxicity at 10 µM [%]
O=C1NCCCc2c1oc1ccc(O)c(CN3CCOCC3)c21	13.3
O=C(c1cc2ccccc2[nH]1)N1CCCCC1Cn1cccn1 (stereo unspecified)	1.27
CCc1ccc(CN2CCC3(CC2)C(=O)N(C)CCN3CC2CC2)cc1	5.68
COC(=O)N1CCN(c2ncnc3nc(C)cc(C)c23)CC1	-15.2
CCc1c(C)nc2ccccc2c1N1CCC(O)CC1	0.395
CC(C)c1nn(C)c(N2CCOCC2)c1CNC(C)c1ccco1 (stereo unspecified)	-5.93
CN(C)Cc1csc(-c2nccn2CCc2cccnc2)c1	-51.2
Cc1[nH]ccc1C(=O)N1C[C@@H]2CC[C@H]1CN(S(=O)(=O)N(C)C)C2	11.8
O=C(Cc1ccccn1)N1C[C@H]2CCC[C@@]2(COc2ccccn2)C1	1.86
Cc1cc(C)cc(C(=O)N2CCCN(CC(N)=O)CC2)c1	-5.65
Cn1cccc1C(=O)N1C[C@H](OCC2CCOCC2)[C@H]2COC[C@H]21	-109
CC(=O)Nc1ccc(CNC2COc3c2ccc(C)c3C)cc1 (stereo unspecified)	6.56
CCc1ncc2c(n1)CN(C(=O)CNC(=O)c1ccccc1)C2	2.41
Cc1ccc(C(=O)N2C[C@@H](NS(C)(=O)=O)[C@H](C(C)C)C2)cc1O	-2.62
O=C(Nc1ccc(Cl)cn1)C1CCCN(CCc2ccncc2)C1 (stereo unspecified)	-8.87
CN(C)C(=O)[C@H]1C[C@@H]2CCN(Cc3ccncc3)C[C@H]2O1	0.866
COc1ccc(C(=O)N(CCO)Cc2ccccc2)c(OC)n1	3.33
Cc1nc(NC(=O)N2CCCC(N(C)C)C2)nn1C (stereo unspecified)	-9.4
O=c1c2ccccc2nc2n1CCN(Cc1cccs1)CC2	2.39

SMILES	cytotoxicity at 10 µM [%]
CC(C)NC(=O)Nc1cccc2c1CCN(S(C)(=O)=O)C2	-8.59
CCNC(=O)N1C[C@@H]2OCC(=O)N(C(C)C)[C@@H]2C1	-0.155
CCOCc1ccccc1NC(=O)NC1CCN(CC(F)(F)F)C1 (stereo unspecified)	1.81
CCOCC(=O)N1CCC(C)(c2nccs2)CC1	7.64
O=C(Nc1ccc(Cl)cn1)c1nn(C2CCS(=O)(=O)C2)c2c1CCCC2 (stereo unspecified)	1.61
CCOC(=O)CC1CCCCN1C(=O)CCc1cc(Cl)no1 (stereo unspecified)	6.95
Cc1ccc(CNC(c2cccc(F)c2)c2nccn2C)o1 (stereo unspecified)	5.48
CCC[C@H]1CN(S(C)(=O)=O)C[C@@H]1NC(=O)COC(C)C	-1.09
O=C(NCCN1CCc2ccccc2C1)c1scnc1Cl	-4.84
COc1ccc(C2=CCN(C(=O)CN(C)Cc3ccoc3)CC2)cc1	-4.87
CCOCCn1nc(C)cc1C(=O)N1CCC2(CC1)[C@H](O)C[C@@H]2OCC	4.35
Cc1ncc(C(=O)NCCNC(=O)c2ccccc2)s1	-3.67
CC1=Nc2c(c(=O)[nH]n2C(C)C)C(c2ccc3nccnc3c2)S1 (stereo unspecified)	7.29
COc1ccccc1OCc1cc(C(=O)N2CCCCCC2CO)n[nH]1 (stereo unspecified)	-2.48
CC(=O)Nc1ccc(C(=O)NCCCn2cccc2)cc1	-2.66
CCC(CC)(CNC(=O)OC(C)(C)C)NC(=O)C1CC1	-0.708
Cc1ccc(S(=O)(=O)N2C[C@H]3C[C@H](NC(=O)C(C)C)[C@H]3C2)cc1	-4.59
Cc1nc(-c2cccnc2)ncc1C(=O)N1CCCC(N(C)C)CC1 (stereo unspecified)	9.81
COC(=O)[C@H]1CN(C(=O)NC(C)C)CCN1C(=O)CSC	-6.52

SMILES	cytotoxicity at 10 µM [%]
CN(C)c1ncc(NC(=O)c2cccc(Nc3cnn(C)c3)c2)cn1	-2.93
Cc1ccccc1CN1CCC(NCC2CNc3ccnn3C2)CC1 (stereo unspecified)	0.0194
CCC(NC(=O)c1nn(C)cc1C(=O)O)c1ccc(C)cc1C (stereo unspecified)	-8.66
Cc1nc(CN2CCN(c3ncnc4ccccc34)CC2)no1	61.5
CCNC(=O)NC(=O)CNC1(c2noc(C)n2)CCCC1	20.6
CC(C)Oc1cccc(Cc2nc3c([nH]2)CCCNC3=O)c1	-12.9
CCC(O)CN1CCN(C(=O)c2cnc3n[nH]c(C)c3c2)CC1 (stereo unspecified)	-5
Cc1cc(Cl)ccc1S(=O)(=O)NCC(C)N1CCN(C)CC1 (stereo unspecified)	8.35
CC(C)CN1Cc2cccc(NC(=O)Cc3ccon3)c2C1	4.86
Cc1ccc(=O)n(CC2(O)CCN(Cc3cnc(C)nc3)CC2)n1	4.3
Cc1ccnn1C(C)C(=O)Nc1cc(-c2ccncc2)[nH]n1 (stereo unspecified)	-10.7
CN(Cc1cc(-c2ccccc2)no1)Cc1nccn1C	-2.27
Cn1cccc1CN1CCc2c(nc(-c3ccccn3)[nH]c2=O)C1	-10
O=C(Cc1ccc2c(c1)CCO2)N1CCN(c2nccs2)CC1	-10.7
Cc1cnccc1NCCNC1CCSCC1	-9.44
CCN(C(=O)Nc1cc(C)on1)C(C)c1cccc(O)c1 (stereo unspecified)	2.52
CSc1nccc(N2CCC(NCCN3CCOCC3)CC2)n1	-49.5
Cc1ccc(CCCC(=O)N(C)CCN2CCOCC2)cc1	-2.75
